Rows were chosen to be rich in hits. Some 3.5% of all compounds tested hit in one or more screens of this group.
RGS4 inh: human RGS4 inhibition. hit rate 0.45% among 310,000. B-score at 10 µM. P49798. HEK293 M3R/RGS4 inducible, Fluo-4 calcium flux; stronger effect = higher value; triggered by carbachol at its EC20. AID 463165;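 active means B-score, a plate-corrected calcium signal, over three deviations above library mean, with baseline fluorescence within five deviations of library mean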;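 further: RGS4 expression induced by doxycycline in cells with stable M3 receptor; B-score is computed from the integrated fluorescence ratio over baseline after carbachol; higher B-score means a larger calcium signal and so more RGS4 inhibition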
Target sequence (P49798 whole entry, looked up): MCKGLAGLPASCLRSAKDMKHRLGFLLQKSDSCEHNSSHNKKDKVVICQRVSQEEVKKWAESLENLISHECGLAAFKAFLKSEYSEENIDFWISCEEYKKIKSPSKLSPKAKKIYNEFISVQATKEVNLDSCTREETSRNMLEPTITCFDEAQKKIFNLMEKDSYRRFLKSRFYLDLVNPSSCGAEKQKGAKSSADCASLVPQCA
RGS4 pot: RGS4 potentiation or activation | HEK293 M3R/inducible RGS4, carbachol calcium flux Fluo4; stronger effect = lower value | B-score at 10 µM | hit rate 0.92% among 310,000;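 active means B-score of the integrated calcium signal more than 4 SD below the library mean, with starting fluorescence not abnormally high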;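 further: negative B-score means reduced calcium response which marks RGS4 activation or potentiation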
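Also added: carbachol at ECmax as muscarinic agonist stimulus; Assay system: HEK293 cells with stable M3R and inducible RGS4; Timing: overnight RGS4 induction, 30 min dye load 37 °C, 20 min compound RT; Measured by: Fluo4-AM (2 µM) calcium-flux fluorescence, kinetic read.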
MrgX1 agonist: human MrgX1 receptor agonism, primary screen; Q96LB2; MrgX1-HEK293 cells, Fluo-4 calcium fluorescence, agonist mode; stronger effect = higher value; B-score at 10 µM; hit rate 0.44% among 310,000;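 active means calcium response B-score plate-corrected fluorescence ratio at least 3 library SD, with starting fluorescence B-score inside 5 SD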
Target sequence (Q96LB2 whole entry, looked up): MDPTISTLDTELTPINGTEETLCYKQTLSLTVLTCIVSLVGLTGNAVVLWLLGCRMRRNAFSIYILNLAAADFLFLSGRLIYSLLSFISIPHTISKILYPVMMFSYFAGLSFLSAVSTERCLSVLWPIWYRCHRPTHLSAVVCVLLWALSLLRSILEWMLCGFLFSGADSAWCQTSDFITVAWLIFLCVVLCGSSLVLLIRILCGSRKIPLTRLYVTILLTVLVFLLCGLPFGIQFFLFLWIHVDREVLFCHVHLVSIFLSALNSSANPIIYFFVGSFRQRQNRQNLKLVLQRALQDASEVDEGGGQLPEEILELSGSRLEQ
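Assay system: stable human MrgX1 HEK293 cell line. Quantity: 15,000 cells per well. Schedule: cells plated overnight, dye loaded 0.5 h 37 °C, 0.5 h room temperature. Detection: Fluo-4 NW calcium-flux fluorescence, kinetic read. Read-out basis: peak-minus-minimum fluorescence over baseline, converted to B scores. Control set: positive and negative control wells on each plate.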
MrgX1 PAM: human MrgX1 positive allosteric modulation, primary screen. Q96LB2. MrgX1-HEK293, Fluo-4 calcium flux, FDSS; stronger effect = higher value. B-score at 10 µM. hit rate 0.63% among 310,000. AID 588675;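 active means plate-corrected calcium response at least 3 library SD above typical, normal starting fluorescence, not activating the receptor alone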;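 further: compound read alongside a low EC10 to EC30 dose of BAM8-22 agonist; peak minus trough fluorescence over baseline measured at the second addition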
MrgX1 antag: human MrgX1 receptor antagonism, primary screen | MRGX1-HEK293 calcium flux, Fluo-4, BAM8-22 antagonism; stronger effect = lower value | B-score at 10 µM | hit rate 1.3% among 310,000 | AID 588676;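 active means calcium-response B-score plate-corrected more than 3 library SD below zero, starting fluorescence within 5 deviations, no agonist response on first addition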;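 further: peak minus trough fluorescence over baseline after final BAM8-22 challenge near maximal dose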
MrgX1 PAM conf: confirmation of human MrgX1 receptor positive allosteric modulators; hit rate 13% among 1,200; activation (ratio percentage), % at 10 µM; shares compounds with MrgX1 PAM; MrgX1-HEK293, Fluo-4 calcium fluorescence, FDSS;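 active means ratio at least 3 SD above the weak peptide control, stable starting fluorescence, no direct agonism earlier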;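 further: compound followed by low BAM8-22 agonist challenge near EC20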
HEK293 Ca flux: counter-screen for MrgX1 antagonists: effect in parental HEK293 cells. fluorescence ratio F(max-min)/F0 at 10 µM. AID 624111. shares compounds with MrgX1 antag. hit rate 2% among 4,000. Fluo-4 calcium fluorescence, FDSS;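 active means duplicate-averaged calcium fluorescence ratio at least three times the standard deviation of buffer wells, a nonspecific response in parental cells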
HEK293 Ca counter: activity in parental HEK293 cells without MrgX1; shares compounds with MrgX1 antag; parental HEK293 calcium flux, Fluo-4 fluorescence ratio; stronger effect = higher value; hit rate 0.4% among 4,000; fluorescence ratio F(max-min)/F0 at 10 µM;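 active means calcium fluorescence ratio, averaged over duplicates, at least 3 SD of the buffer-well ratio, meaning a nonspecific response in receptor-free cells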;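 further: untransfected parental HEK293 lacking MrgX1 used as counterscreen for MrgX1 allosteric activators; fluorescence change taken during the second addition on a kinetic imager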
HEK293 Ca cntr2: activity in parental HEK293 cells lacking MrgX1 receptor; shares compounds with MrgX1 antag; Fluo-4 calcium fluorescence (FDSS); stronger effect = higher value; fluorescence ratio F(max-min)/F0 at 10 µM; hit rate 8.7% among 4,000;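 active means calcium fluorescence ratio at least three times the spread of buffer wells, meaning a non-specific response in parental cells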
* marks the source's active call; other numbers are inactive results; i = inactive; nt = no result given.

SMILES	RGS4 inh	RGS4 pot	MrgX1 agonist	MrgX1 PAM	MrgX1 antag	MrgX1 PAM conf	HEK293 Ca flux	HEK293 Ca counter	HEK293 Ca cntr2
CCC(Sc1nc2ncccc2[nH]1)C(=O)NC1CCC(C)CC1 (stereo unspecified)	i	i	i	i	i	nt	nt	nt	nt
COc1ccccc1-n1c(-c2ccc(Cl)cc2)c[nH]c1=S	i	i	i	7.48*	i	i	i	i	i
Cc1cnc(C(=O)NC2CC(C)(C)Cc3c2cnn3-c2cccc(F)c2)cn1 (stereo unspecified)	i	i	i	7.81*	i	i	i	i	i
Cc1ccc(S(=O)(=O)c2c(C)nn(C(C)(C)C)c2OC(=O)C(C)C)cc1	i	i	i	12*	i	i	i	i	i
Cc1cc(C)c(S(=O)(=O)NCCc2ccccc2)c(C)c1	i	i	i	9.71*	i	i	i	i	i
CCN(CC)CCOC(c1ccccc1)c1ccc(C)cc1 (stereo unspecified)	i	i	i	i	i	nt	nt	nt	nt
Cc1cc(=O)n2cccc(O)c2n1	i	i	i	i	i	nt	nt	nt	nt
Cc1ccc(OCCCNCCO)c(Br)c1	i	i	i	7.53*	i	i	i	i	i
Cc1cc(C)c(OCC(=O)Nc2ccc(NC(=O)c3ccco3)cc2)c([N+](=O)[O-])c1	nt	nt	i	i	i	nt	nt	nt	nt
Cc1cc(/C=C2\Cc3ccccc3C2=O)c(C)n1-c1ccccc1	i	i	i	25.5*	i	i	i	i	i
CCn1c(/C=C/c2ccc(F)cc2)nc2ccccc2c1=O	i	i	i	i	i	nt	nt	nt	nt
C=CCNC(=S)Nc1ccc(OC)c(S(=O)(=O)N2CCOCC2)c1	i	i	i	8.73*	i	i	i	i	i
CC12CCC(C(=O)Nc3nccs3)(OC1=O)C2(C)C (stereo unspecified)	i	i	i	i	i	nt	nt	nt	nt
Cc1ccc(-n2c(C)cc(C(=O)CSc3nncs3)c2C)cc1	i	i	i	7.04*	i	2.1%*	i	i	i
O=C(CC1Sc2ccccc2NC1=O)OC(C(=O)NCCc1ccccc1)c1cccnc1 (stereo unspecified)	i	i	i	8.54*	i	i	i	i	i
COc1ccc(S(=O)(=O)NCC(=O)NCCc2ccc(OC)c(OC)c2)cc1	i	i	i	i	i	nt	nt	nt	nt
OCC1(CCOc2ccccc2)CCN(Cc2cn[nH]c2-c2ccc(F)cc2)CC1	i	i	i	10.6*	i	i	i	i	i
CCCC(C)NC(=O)c1ccc(F)cc1 (stereo unspecified)	i	i	i	i	i	nt	nt	nt	nt
CC(=O)N(c1ccccc1C)S(=O)(=O)c1ccc(Cl)cc1	i	i	i	8.7*	i	i	i	i	i
N#Cc1c(-c2ccccc2)cc(-c2ccc(O)cc2)nc1N	i	i	i	i	i	nt	nt	nt	nt
Cc1c(C(=O)N/N=C/c2ccoc2)cccc1[N+](=O)[O-]	i	i	i	i	i	nt	nt	nt	nt
CCN(CC(=O)Nc1ccc2c(c1)OCCO2)C(=O)c1ccc(Cl)cc1Cl	i	i	i	i	i	nt	nt	nt	nt
Cc1ccc2nc(NC(=O)C3CC3C)sc2c1 (stereo unspecified)	i	i	i	i	i	nt	nt	nt	nt
CCSc1nc2ccccc2c(=O)n1Cc1ccc(F)cc1	i	i	i	9.82*	i	i	i	i	i
COc1ccc(C)cc1NC(=O)C1CCN(S(=O)(=O)c2ccc3c(c2)NC(=O)CO3)CC1	i	i	i	7.61*	i	i	i	i	i
SMILES	RGS4 inh	RGS4 pot	MrgX1 agonist	MrgX1 PAM	MrgX1 antag	MrgX1 PAM conf	HEK293 Ca flux	HEK293 Ca counter	HEK293 Ca cntr2
Cc1sc(/C=C2\C(=O)ON=C2c2ccccc2)cc1Br	i	i	i	i	i	nt	nt	nt	nt
CCc1nonc1NC(=O)COc1ccc(Cl)c(C)c1	i	i	i	12.5*	i	i	i	i	i
Cc1ccc(-c2cc(C(F)F)n3ncc(C(=O)N4CCc5ccccc54)c3n2)cc1	i	i	i	i	i	nt	nt	nt	nt
O=C(c1cccc(S(=O)(=O)N2CCc3ccccc32)c1)N1CCCC(C(F)(F)F)C1 (stereo unspecified)	i	i	i	i	i	nt	nt	nt	nt
CCOC(=O)c1nn(-c2ccc(F)cc2)cc1O	i	i	i	8.43*	i	i	i	i	i
COC(=O)C1=NN(C(=O)c2ccccc2)C(C)(O)C1 (stereo unspecified)	i	i	i	i	i	nt	nt	nt	nt
O=C(NCCc1ccccc1)C(=O)NCC1OCCN1S(=O)(=O)c1cc(F)ccc1F (stereo unspecified)	i	i	i	i	i	nt	nt	nt	nt
Cc1cccc(C(=O)OCC(=O)NC(C)CCc2ccccc2)c1O (stereo unspecified)	i	i	i	i	i	nt	nt	nt	nt
CCn1c(C)cs/c1=N\S(=O)(=O)c1ccccc1	i	i	i	i	i	nt	nt	nt	nt
COC(=O)C1CCN(c2cc(Cl)nc(N)n2)CC1	i	i	i	8.08*	i	i	i	i	i
O=C(CSc1nnc(C2COc3ccccc3O2)o1)N1CCOCC1 (stereo unspecified)	i	i	i	i	i	nt	nt	nt	nt
CCOc1ccc(CN2CCN(CCCc3ccccc3)CC2CCO)cc1 (stereo unspecified)	i	i	i	i	i	nt	nt	nt	nt
COc1ccccc1N1CCN(C2=Nc3cccc4cccc2c34)CC1	i	-6.96*	i	8.91*	i	i	i	i	i
CC1CCN(C2CCN(S(=O)(=O)c3ccc(F)cc3)CC2)CC1	i	i	i	i	i	nt	nt	nt	nt
CCCCOc1ccccc1NC(=O)CSc1nnnn1C(C)(C)C	i	i	i	22.1*	i	i	i	i	i
CC12CC3CC(C)(C1)CC(C(=O)NCc1ccncc1)(C3)C2	i	i	i	i	i	nt	nt	nt	nt
Cc1sc2ncn(CCn3cnc4sc(C)c(C)c4c3=O)c(=O)c2c1C	i	i	i	13.5*	i	i	i	i	i
